# Assay results: PubChem BioAssay AID2247 (Johns Hopkins Ion Channel Center, 2010)
# Among all 300,000 compounds or so, about 1,200 (0.4%) were called active.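 How the source made its calls: active means B-score over 3 SD under the library average, no early fluorescence shift, positive overall ratio signal; inactive means the rest.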 This excerpt belongs to a sample that is enriched for actives.
# Biological target: Short transient receptor potential channel 4 (Mus musculus) (UniProt Q9QUQ5)
# Assay: blockers of DAMGO-evoked TRPC4 calcium flux – Fluo4 calcium, HEK293 TRPC4beta/mu-opioid cells, primary screen (AID 2247)
# Settings: at 10 µM; active compounds read low
# How it was run: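 Assay system: Stable TRPC4beta/mu-opioid receptor HEK293 cells | Reagent: DAMGO in two steps, submaximal then maximal | Compound dosing: Single concentration per test compound | Signal: Fluo4 Ca2+ flux fluorescence | Evaluation: Per-well B score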
# Sequence of Short transient receptor potential channel 4 (Mus musculus) (Q9QUQ5 whole entry, looked up): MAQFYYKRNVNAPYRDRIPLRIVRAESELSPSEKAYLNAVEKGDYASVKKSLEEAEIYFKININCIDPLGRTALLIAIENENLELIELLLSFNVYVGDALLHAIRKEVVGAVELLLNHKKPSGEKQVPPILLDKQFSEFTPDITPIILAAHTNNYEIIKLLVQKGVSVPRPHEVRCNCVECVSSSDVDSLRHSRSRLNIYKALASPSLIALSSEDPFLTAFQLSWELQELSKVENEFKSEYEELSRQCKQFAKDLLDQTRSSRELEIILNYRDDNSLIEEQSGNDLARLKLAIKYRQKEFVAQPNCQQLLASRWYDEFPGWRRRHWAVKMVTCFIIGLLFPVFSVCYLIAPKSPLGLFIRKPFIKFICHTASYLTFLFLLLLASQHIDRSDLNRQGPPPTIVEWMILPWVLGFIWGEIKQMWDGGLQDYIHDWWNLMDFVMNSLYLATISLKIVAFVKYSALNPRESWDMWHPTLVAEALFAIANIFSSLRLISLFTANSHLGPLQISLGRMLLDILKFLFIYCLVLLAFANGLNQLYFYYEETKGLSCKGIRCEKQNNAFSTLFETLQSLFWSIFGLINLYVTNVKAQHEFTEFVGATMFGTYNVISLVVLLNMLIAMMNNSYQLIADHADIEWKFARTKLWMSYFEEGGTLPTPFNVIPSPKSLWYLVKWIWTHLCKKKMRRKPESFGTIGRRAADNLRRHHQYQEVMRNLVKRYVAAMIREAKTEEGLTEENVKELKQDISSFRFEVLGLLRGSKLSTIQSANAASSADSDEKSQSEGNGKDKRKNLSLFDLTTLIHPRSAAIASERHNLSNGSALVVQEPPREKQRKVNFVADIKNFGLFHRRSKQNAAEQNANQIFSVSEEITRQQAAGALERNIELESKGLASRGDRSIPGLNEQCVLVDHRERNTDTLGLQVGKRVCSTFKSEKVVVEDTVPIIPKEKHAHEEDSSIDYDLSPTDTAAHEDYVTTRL
row,SMILES,B-score
1,O=C(/C=C/NNC(=O)c1cccc(Br)c1)c1ccccc1,inactive
2,COc1ccc(CCN2C(=O)C(C)=C(C)C2=O)cc1OC,inactive
3,O=C(Nc1cccc(S(=O)(=O)NC2=NCCC2)c1)C1CCCCC1,inactive
4,Cc1ccc(-c2cc(=O)[nH]c(NCc3ccccc3)n2)cc1,inactive
5,COc1ccc(CN2CCCC(C(=O)c3ccc(Cl)cc3)C2)cc1Cn1cncn1 (stereo not drawn),-7 (active)
6,CC1(C)S[C@@H]2[C@H](NC(=O)COc3ccccc3)C(=O)N2C1C(=O)OCc1ccccc1 (stereo partly drawn),inactive
7,O=C(Cn1ncc2c3ccccc3n(Cc3ccccc3)c2c1=O)NCc1ccccn1,inactive
8,COc1ccc(NC(=O)CCCC2CCCCC2)c(OC)c1,inactive
9,COc1ccc(NC(=O)NC2CC3CCCC(C2)N3Cc2ccccc2)cc1 (stereo not drawn),inactive
10,Cc1noc(C)c1COc1ccccc1C(=O)N(C)CC(=O)Nc1cccc(F)c1,inactive
11,CCCC(=O)C1CCN(Cc2ccccc2)CC1,inactive
12,N#Cc1cccc(Nc2c3c(nc4ccccc24)CCCC3)c1,inactive
13,CCC(C)OC(=O)C(C)Oc1ccc(-c2ccccc2)cc1 (stereo not drawn),inactive
14,Cc1cc(C(C)(C)C)n2nc(C)c(-c3ccccc3)c2n1,inactive
15,CN(C)CCN(C(=O)CN1C(=O)c2ccccc2C1=O)c1nc2cc3c(cc2s1)OCCO3,inactive
16,CCCCc1nc(SCC(=O)Nc2nnc(C(C)C)s2)n[nH]1,inactive
17,COc1ccc(N(Cc2cc3ccc(C)cc3[nH]c2=O)S(=O)(=O)c2ccccc2)cc1,inactive
18,CCOc1ccc(CCNC(=O)CN2C(=O)NC3(CCc4ccccc43)C2=O)cc1OCC (stereo not drawn),inactive
19,O=C(c1cccc(C(=O)N2CCN(c3ccc(F)cc3)CC2)c1)N1CCN(c2ccc(F)cc2)CC1,-8 (active)
20,CSCCNCc1cn(-c2ccc(F)cc2F)nc1-c1ccccc1C,-7 (active)
21,O=C(O)c1ccccc1C(=O)Nc1ccccc1[N+](=O)[O-],inactive
22,O=C(O)c1ccccc1C(=O)NC1=NN(c2ccccc2)CC1,inactive
23,CCOC(=O)c1cc(C)nc(S(C)(=O)=O)c1C#N,inactive

row,SMILES,B-score
1,COc1ccc(/C(C)=N/N2CCOCC2)c(O)c1,inactive
2,Cc1nc2c(c(C)nn2-c2ccccc2)c(C)c1C,inactive
3,COc1cccc(CNc2nc(C(F)(F)F)nc3ccccc23)c1,inactive
4,CC(C)Cc1nc(Cl)c(C#N)c2c1CCC2,inactive
5,N#Cc1c(NC(=O)C2CCCO2)sc2c1CCCCC2 (stereo not drawn),inactive
6,CC1C(=O)N2CCCc3cc(S(=O)(=O)NCc4ccc(F)cc4)cc1c32 (stereo not drawn),inactive
7,CCCCN(Cc1ccccc1)C(=O)C1CCN(Cc2sccc2C)CC1,-6 (active)
8,O=[N+]([O-])c1ccccc1Nc1ccc(O)cc1,-6 (active)
9,CN(C)CCN(C(=O)C1CCCCC1)c1nc2cc3c(cc2s1)OCO3,-6 (active)
10,CCCCC(c1nnnn1CS(=O)(=O)c1ccc(C)cc1)N1CCC(C(N)=O)CC1 (stereo not drawn),inactive
11,Oc1ccc(-c2nnc(Nc3ccccc3)c3ccccc23)cc1,inactive
12,CC1CN(CCCOc2ccccc2-c2ccccc2)CC(C)O1 (stereo not drawn),inactive
13,COc1ccc(/C=N/Nc2ncnc3sc4c(c23)CCCC4)cc1O,inactive
14,Cc1onc(-c2c(Cl)cccc2Cl)c1C(=O)NNC(=O)c1c(-c2c(Cl)cccc2Cl)noc1C,inactive
15,Cc1cc(C)c(S(=O)(=O)NCC(c2ccc3c(c2)OCO3)N2CCOCC2)c(C)c1 (stereo not drawn),inactive
16,CC(NCc1ccccc1OC1CCCC1)c1ccccc1 (stereo not drawn),-6 (active)
17,CCc1nn(CCCC(=O)Nc2ccc(C)c(C)c2)c(=O)c2cc3occc3n12,inactive
18,CC(=O)Nc1ccc(NC(=O)C2CCCN2S(=O)(=O)c2cccc(C(F)(F)F)c2)cc1 (stereo not drawn),inactive
19,COn1c(-c2ccc(Cl)cc2Cl)nc2ncccc21,inactive
20,Cc1ccc(S(=O)(=O)N(CC(O)CN2CCCCC2)c2cccc([N+](=O)[O-])c2)cc1 (stereo not drawn),inactive
21,O=C(COC(=O)/C=C/c1cccc(Cl)c1)NCCc1ccccc1,inactive
22,Cn1ncc(Br)c1C(=O)NC1CCCC1,inactive
23,CSc1ccc(/C=N\NC(=O)CC(=O)NC(C)C)cc1,-8 (active)

row,SMILES,B-score
1,COc1cccc(N(CC(=O)NCc2ccccc2)C(=O)CCC(=O)Nc2nccs2)c1,inactive
2,N=c1c2c3c(sc2ncn1N)CCCC3,inactive
3,O=C(CSc1ncnc2c1oc1ccccc12)NC1CCCC1,inactive
4,O=C(NC1CC1)C1CCCN(C(=O)NC2CCCCC2)C1 (stereo not drawn),inactive
5,Cc1ccc(CSc2nc(-c3ccccc3)c(C#N)c(=O)[nH]2)cc1,-6 (active)
6,O=C(OCC(=O)N1CCCC1=O)c1cc(S(=O)(=O)N2CCOCC2)ccc1Cl,inactive
7,Cc1cccc(-c2ncc(CN3CCC(CO)(CCCc4ccccc4)CC3)cn2)c1,inactive
8,Nc1ccc(Cl)c(S(=O)(=O)Nc2ccccc2Cl)c1,inactive
9,Fc1ccccc1COc1ccccc1CNCc1ccncc1,-7 (active)
10,O=C(CN1CCOc2ccccc21)N1CCC(Cc2ccccc2)CC1,inactive
11,O=C(O)CCn1cc(/C=C/C(=O)c2ccc(Cl)cc2)c(-c2cccc(Br)c2)n1,-6 (active)
12,CC(C)(C)c1cc2cccnc2n1Cc1ccccc1,-7 (active)
13,Cc1cc(N/N=C/c2ccccc2F)c2ccccc2n1,-8 (active)
14,C=C(C)COc1ccc(-c2n[nH]c(C)c2-c2ccccc2)c(O)c1,inactive
15,Cn1c(=O)c2c(nc(OCc3cccnc3)n2Cc2ccccc2)n(C)c1=O,inactive
16,CCC(O)C1CCN(Cc2cn(-c3ccc(OC)cc3)nc2-c2cccc(F)c2)CC1 (stereo not drawn),-8 (active)
17,Cc1cccc2cc(CN(Cc3ccc4c(c3)OCO4)Cc3nnnn3C3CCCC3)c(=O)[nH]c12,inactive
18,NC(=O)c1c(NC(=O)CSc2nc(N)cc(=O)[nH]2)sc2c1CCCC2,inactive
19,CCCSc1nc2c(c(=O)n(C)c(=O)n2C)n1Cc1ccc(C)cc1,inactive
20,CCN1CCN(CC(=O)Nc2sc3c(c2C#N)CCC3)CC1,inactive
21,Cc1ccc(NS(=O)(=O)c2ccc(C)c(NC(=O)COc3ccc4ccccc4c3)c2)c(C)c1,inactive
22,CC1(C)OC(=O)C(=CSc2ccc(C(C)(C)C)cc2)C(=O)O1,inactive
